The text below walks through data of PMC6733264 (ACS chemical biology, 2019).

Square brackets hold non-standard residues; d marks the D form. Ends that are not written are not given here. PEG = not defined here

One assay addresses full-length (FL) BRAF^WT (Homo sapiens, UniProt P15056). Nature of the assay: ELISA kinase assay of purified full-length BRAF, probing phosphorylated MEK. It counts as biochemical.
For assay [1], the target named is full-length (FL) BRAF^G469A (Homo sapiens, UniProt P15056, G469A). The description is as above. It counts as biochemical.
Assay [2] deals with HEK293 cells transiently transfected with BRAF^WT. The assay is described as follows: Immunoblot of MAPK signaling in transiently transfected HEK293 cells. The assay is classed as cell-based, human. The settings on record: for BRAF activity (phospho-MEK1/2): 0, 10, 25, 50, 75, 100 μM for 4 hr, 48 hr post-transfection.
The test system of assay [3] is HEK293 cells transiently transfected with BRAF^G469A. The description is as above. It counts as cell-based, human. The settings on record: for BRAF activity (phospho-MEK1/2): 0, 10, 25, 50, 75, 100 μM for 4 hr, 48 hr post-transfection.
The subject of assay [4] is p61 BRAF^V600E in HEK293 cells. The assay is described as follows: Immunoblot of HEK293 cells transfected with p61-BRAF^V600E. The assay is classed as cell-based, human. The following applies: increasing concentrations, 4 hr. The procedure, abridged: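 HEK293 cells were transiently transfected with 6X-His/FLAG-tagged p61-BRAF V600E in pcDNA4/TO. p61 is an aberrantly spliced BRAF of about 61 kDa. Cells were exposed to increasing concentrations of the TAT-tagged test peptide for 4 hr, then lysates were immunoblotted.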

The subject of the next assay is HCT116 cells. Nature of the assay: WST cell viability assay. It counts as cell-based, human. The settings on record: concentrations up to 100 μM, 48 hr.
The next assay relates to HCT-15 cells. Nature of the assay: WST cell viability assay. The assay is classed as cell-based, human. The following applies: concentrations up to 100 μM, 48 hr.

Sequence of full-length (FL) BRAF^G469A (P15056 whole entry G469A): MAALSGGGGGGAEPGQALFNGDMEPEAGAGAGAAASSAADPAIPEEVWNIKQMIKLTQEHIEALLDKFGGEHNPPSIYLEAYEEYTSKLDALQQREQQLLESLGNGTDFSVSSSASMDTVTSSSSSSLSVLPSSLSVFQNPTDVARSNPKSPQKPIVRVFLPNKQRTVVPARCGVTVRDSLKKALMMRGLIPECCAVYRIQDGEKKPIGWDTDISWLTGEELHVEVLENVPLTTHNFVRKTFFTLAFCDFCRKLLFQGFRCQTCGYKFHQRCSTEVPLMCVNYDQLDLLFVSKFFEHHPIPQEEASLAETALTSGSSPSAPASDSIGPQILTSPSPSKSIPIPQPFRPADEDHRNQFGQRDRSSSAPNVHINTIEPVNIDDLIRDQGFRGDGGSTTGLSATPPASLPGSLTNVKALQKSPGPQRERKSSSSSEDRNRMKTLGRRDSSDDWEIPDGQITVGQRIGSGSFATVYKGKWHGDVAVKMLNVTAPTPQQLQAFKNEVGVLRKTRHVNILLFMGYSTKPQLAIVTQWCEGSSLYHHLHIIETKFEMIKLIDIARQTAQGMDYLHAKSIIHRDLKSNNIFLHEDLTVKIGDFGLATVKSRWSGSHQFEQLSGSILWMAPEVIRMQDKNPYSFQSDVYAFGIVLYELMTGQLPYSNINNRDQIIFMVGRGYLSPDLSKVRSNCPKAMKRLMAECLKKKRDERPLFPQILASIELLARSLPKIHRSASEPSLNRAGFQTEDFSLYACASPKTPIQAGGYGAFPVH
Sequence of full-length (FL) BRAF^WT (P15056 whole entry): as the sequence (P15056 whole entry G469A) above, with A469G counted along it

Turning to THHVNILLFM [R/H-braftide], the IC50 at full-length (FL) BRAF^WT lay within 2.49 to 4.98 µM; in assay [1], 0.625 to 3.34 µM.

In the case of “TAT-braftide (GRKKRRQRRRPQ[PEG]TRHVNILLFM; reading uncertain; also: PEG linker between TAT and braftide)”, the “BRAF activity (phospho-MEK1/2)” value in assay [2] (immunoblot) and in assay [3] was “significantly reduced the activity of BRAF in a dose-dependent manner” throughout. Moreover, the “protein levels of overexpressed BRAF and endogenous MEK1” value in assay [2] (0-100 μM for 4 hr, immunoblot) is “markedly decreased in a dose-dependent manner”; in assay [3] (0-100 μM for 4 hr) it was “markedly decreased in a dose-dependent manner”. Also, in assay [2] (pre-treatment with 75 μM for 2 h, then dabrafenib 1 hr), the “paradoxical effect caused by lower doses of dabrafenib” value is recorded as “abrogated the paradoxical effect”. In assay [4], the “pMEK and pERK levels” value is “decrease in both pMEK and pERK levels”.

Turning to “GRKKRRQRRRPQ [TAT peptide, reference compound]”, the “BRAF activity (phospho-MEK1/2)” value in assay [2] (immunoblot) and in assay [3] was “no inhibition effect was observed” throughout. For the same compound, the cell death result in the assay with HCT116 cells and with HCT-15 cells was “no cell death was observed” in each case.

As for `CC(C)(C)c1nc(-c2cccc(NS(=O)(=O)c3c(F)cccc3F)c2F)c(-c2ccnc(N)n2)s1` [dabrafenib, reference compound], in assay [2] (0-10 μM for 1 hr, activates MAPK signaling at lower concentrations), the “concentration at which dabrafenib alone acts as an inhibitor of MAPK signaling” value is listed as “above 10 μM”.
